Values belong to the compound of their own block, whether it stands above or below them.
Key:
[1] = target: Cystic fibrosis transmembrane conductance regulator (Homo sapiens, UniProt P13569, F508DEL); test: Potentiation of human CFTR F508del mutant expressed in mouse NIH-3T3 cells after 30 mins by fluorescent voltage sensing optical assay; assay type: cell-based, NIH3T3
Summary of the method: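 NIH-3T3 fibroblasts stably expressing human F508del-CFTR were held 16–24 h at 27 °C to correct misfolding. Cells were washed in NaCl/HEPES bath, pH 7.4, then loaded with voltage-sensing dyes plus compound for 30 min at room temperature. Cl−-free bath with forskolin was added once, and membrane potential change was read by fluorescence. EC50 is mean ± SD of at least three determinations.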

[2] = AUC (0 to infinity) in Sprague-Dawley rat at 2.45 mg/kg, iv; assay type: ADME, organism-based; parameters: time infinity, dose 2.45 mg/kg, route intravenous; details: plasma
Summary of the method: (§1)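 Male Sprague−Dawley rats, n = 3/group, single iv dose in dimethyl isosorbide/ethanol/PEG400/D5W (10%/15%/35%/40%) at 1 mL/kg. Carotid cannula blood at predose, 5, 15, 30, 45 min and 1, 2, 4, 6, 8, 12, 24, 36, 48 h. Plasma levels by LC/MS/MS (LLOQ 1 ng/mL, linear 1–2500 ng/mL). Noncompartmental analysis of mean profiles using measured doses.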

[3] = Clearance in Sprague-Dawley rat at 2.45 mg/kg, iv; assay type: ADME, organism-based; parameters: dose 2.45 mg/kg, route intravenous; details: in vivo
Summary of the method: (§2)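 Animals (n = 3/group; male mouse, Sprague-Dawley rat, beagle dog, cynomolgus monkey) got a single iv dose in dimethyl isosorbide/ethanol/PEG400/D5W (10%/15%/35%/40%) at 1 mL/kg. Heparinized blood was drawn via an indwelling carotid cannula from predose to 48 h. Plasma was assayed by LC/MS/MS (LLOQ 1 ng/mL, linear 1–2500 ng/mL). Parameters came from noncompartmental analysis of mean profiles using measured doses.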

[4] = Half life in Sprague-Dawley rat at 2.45 mg/kg, iv; assay type: ADME, organism-based; parameters: dose 2.45 mg/kg, route intravenous; details: in vivo; summary of the method: as §2
[5] = Volume of distribution at steady state in Sprague-Dawley rat at 2.45 mg/kg, iv; assay type: ADME, organism-based; parameters: dose 2.45 mg/kg, route intravenous; details: in vivo, read-out: Vdss; summary of the method: as §2
[6] = tested on: Cystic fibrosis transmembrane conductance regulator (Homo sapiens), P13569 [F508del]; test: Potentiation of human CFTR F508del mutant expressed in mouse NIH-3T3 cells at 30 uM after 30 mins by fluorescent voltage sensing optical assay relative to VRT-532; assay type: cell-based; details: NIH3T3
Sequence of Cystic fibrosis transmembrane conductance regulator (Homo sapiens), P13569 [F508del] (P13569 as listed by the source): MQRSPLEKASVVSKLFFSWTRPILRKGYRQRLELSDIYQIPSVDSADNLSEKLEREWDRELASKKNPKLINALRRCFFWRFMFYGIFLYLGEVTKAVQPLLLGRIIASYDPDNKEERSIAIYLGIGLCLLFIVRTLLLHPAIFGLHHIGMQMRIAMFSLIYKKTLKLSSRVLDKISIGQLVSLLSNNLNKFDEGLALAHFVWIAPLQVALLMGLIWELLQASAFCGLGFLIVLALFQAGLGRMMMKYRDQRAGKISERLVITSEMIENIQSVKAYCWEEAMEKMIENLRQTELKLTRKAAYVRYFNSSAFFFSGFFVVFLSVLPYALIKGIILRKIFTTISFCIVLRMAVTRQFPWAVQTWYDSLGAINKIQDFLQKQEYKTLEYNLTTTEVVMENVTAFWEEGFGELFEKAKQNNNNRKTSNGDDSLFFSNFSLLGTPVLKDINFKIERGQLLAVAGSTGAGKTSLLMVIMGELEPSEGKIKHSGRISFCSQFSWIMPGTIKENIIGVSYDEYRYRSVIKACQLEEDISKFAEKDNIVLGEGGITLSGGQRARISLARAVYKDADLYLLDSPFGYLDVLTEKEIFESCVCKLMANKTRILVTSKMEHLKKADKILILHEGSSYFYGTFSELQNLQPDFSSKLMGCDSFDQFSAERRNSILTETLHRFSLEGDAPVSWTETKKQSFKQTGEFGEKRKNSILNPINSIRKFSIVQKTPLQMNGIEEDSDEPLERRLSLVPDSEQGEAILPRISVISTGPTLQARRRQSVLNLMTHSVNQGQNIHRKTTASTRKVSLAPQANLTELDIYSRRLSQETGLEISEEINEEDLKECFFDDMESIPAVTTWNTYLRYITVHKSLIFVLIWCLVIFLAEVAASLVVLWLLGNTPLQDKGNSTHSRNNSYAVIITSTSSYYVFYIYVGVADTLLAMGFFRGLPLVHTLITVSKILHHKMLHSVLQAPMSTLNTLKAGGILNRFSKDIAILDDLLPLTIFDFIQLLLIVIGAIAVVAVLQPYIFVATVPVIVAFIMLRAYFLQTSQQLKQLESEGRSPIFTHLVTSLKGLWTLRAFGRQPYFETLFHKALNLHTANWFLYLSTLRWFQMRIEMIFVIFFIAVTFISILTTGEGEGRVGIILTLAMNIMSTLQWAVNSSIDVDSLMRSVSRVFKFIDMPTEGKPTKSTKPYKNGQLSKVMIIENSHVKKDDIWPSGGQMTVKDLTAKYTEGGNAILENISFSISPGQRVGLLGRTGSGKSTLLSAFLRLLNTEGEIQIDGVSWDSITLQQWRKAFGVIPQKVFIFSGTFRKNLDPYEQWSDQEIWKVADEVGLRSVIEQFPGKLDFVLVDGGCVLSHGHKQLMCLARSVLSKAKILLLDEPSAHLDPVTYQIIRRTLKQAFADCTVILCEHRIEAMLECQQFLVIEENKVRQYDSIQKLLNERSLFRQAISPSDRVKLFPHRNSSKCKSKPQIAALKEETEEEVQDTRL
Summary of the method: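 Same F508del-CFTR NIH-3T3 membrane-potential assay: 27 °C correction for 16–24 h, dye plus compound for 30 min at room temperature, then forskolin in Cl−-free bath. Compounds below 50% activity at 30 μM were not titrated. Their response at 30 μM is given as % of VRT-532.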

[7] = AUC (0 to infinity) in Sprague-Dawley rat at 1.57 mg/kg, iv; assay type: ADME, organism-based; parameters: time infinity, dose 1.57 mg/kg, route intravenous; details: plasma; summary of the method: as §1
[8] = Clearance in Sprague-Dawley rat at 1.57 mg/kg, iv; assay type: ADME, organism-based; parameters: dose 1.57 mg/kg, route intravenous; details: in vivo; summary of the method: as §2
[9] = Half life in Sprague-Dawley rat at 1.57 mg/kg, iv; assay type: ADME, organism-based; parameters: dose 1.57 mg/kg, route intravenous; details: in vivo; summary of the method: as §2
[10] = Volume of distribution at steady state in Sprague-Dawley rat at 1.57 mg/kg, iv; assay type: ADME, organism-based; parameters: dose 1.57 mg/kg, route intravenous; details: in vivo, read-out: Vdss; summary of the method: as §2
[11] = Binding affinity to ligand-gated chloride channel (unknown origin); parameters: species or system Homo sapiens
[12] = Clearance in Sprague-Dawley rat at 2.5 mg/kg, iv; assay type: ADME, organism-based; parameters: dose 2.5 mg/kg, route intravenous; details: in vivo; summary of the method: as §2
[13] = Half life in Sprague-Dawley rat at 2.5 mg/kg, iv; assay type: ADME, organism-based; parameters: dose 2.5 mg/kg, route intravenous; details: in vivo; summary of the method: as §2
[14] = Volume of distribution at steady state in Sprague-Dawley rat at 2.5 mg/kg, iv; assay type: ADME, organism-based; parameters: dose 2.5 mg/kg, route intravenous; details: in vivo, read-out: Vdss; summary of the method: as §2
[15] = Oral bioavailability in Sprague-Dawley rat at 2.5 mg/kg; assay type: ADME, organism-based; details: in vivo
Summary of the method: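 Single oral dose, n = 3/group. Heparinized carotid-cannula blood was sampled at predose, 0.25, 0.5, 1, 1.5, 2, 4, 8, 12 and 24 h. Plasma levels were measured by LC/MS/MS (LLOQ 1 ng/mL). AUC and bioavailability were derived by noncompartmental analysis of mean concentration–time profiles against the iv arm.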

[16] = Clearance in beagle dog at 1 mg/kg, iv; assay type: ADME, organism-based, Canis lupus familiaris; parameters: dose 1 mg/kg, route intravenous; details: in vivo; summary of the method: as §2
[17] = Half life in beagle dog at 1 mg/kg, iv; assay type: ADME, organism-based, Canis lupus familiaris; parameters: dose 1 mg/kg, route intravenous; details: in vivo; summary of the method: as §2
[18] = Volume of distribution at steady state in beagle dog at 1 mg/kg, iv; assay type: ADME, organism-based, Canis lupus familiaris; parameters: dose 1 mg/kg, route intravenous; details: in vivo, read-out: Vdss; summary of the method: as §2
[19] = target: GABA-A receptor; benzodiazepine site (Homo sapiens); test: Binding affinity to GABAA receptor (unknown origin)

Sequence of Cystic fibrosis transmembrane conductance regulator (P13569 as listed by the source): as above

SMILES: CC(C)(C)c1c[nH]c2cc(NC(=O)c3c[nH]c4ccccc4c3=O)ccc12
EC50 [1]: 9 nM | AUC(0-inf) [2]: 700 ng·h/mL | clearance [3]: 60.7 mL/min/kg | half-life [4]: 1.3 h | Vd [5]: 4.4 L/kg

SMILES: O=C(Oc1ccc2cc[nH]c2c1)c1c[nH]c2ccccc2c1=O
Activity [6]: 19%

SMILES: CC(C)(C)c1ccc(NC(=O)c2c[nH]c3ccccc3c2=O)cc1S(N)(=O)=O
EC50 [1]: 5100 nM

SMILES: CC(C)(C)c1cc(C(F)(F)F)c(NC(=O)c2c[nH]c3ccccc3c2=O)cc1O
EC50 [1]: 3 nM

SMILES: COC(=O)Nc1cc(NC(=O)c2c[nH]c3ccccc3c2=O)ccc1C(C)(C)C
EC50 [1]: 3500 nM

SMILES: CC(C)c1ccc(NC(=O)c2c[nH]c3ccccc3c2=O)cc1
EC50 [1]: 200 nM

SMILES: CC(C)(C)c1cc(F)c(NC(=O)c2c[nH]c3ccccc3c2=O)cc1O
EC50 [1]: 2 nM | AUC(0-inf) [7]: 520 ng·h/mL | clearance [8]: 62.9 mL/min/kg | half-life [9]: 1.1 h | Vd [10]: 2.9 L/kg

SMILES: O=c1c(S(=O)(=O)Nc2ccc3cc[nH]c3c2)c[nH]c2ccccc12
Activity [6]: 1%

SMILES: CC(C)c1ccccc1NC(=O)c1c[nH]c2ccccc2c1=O
EC50 [1]: 200 nM

SMILES: CC(=O)Nc1cc(NC(=O)c2c[nH]c3ccccc3c2=O)ccc1C(C)(C)C
Activity [6]: 24%

SMILES: O=C(Nc1ccc2cc[nH]c2c1)c1c[nH]c2ccccc2c1=O
EC50 [1]: 100 nM | IC50 [11]: 100 nM | clearance [12]: 28 mL/min/kg | half-life [13]: 1.3 h | Vd [14]: 2.4 L/kg | bioavailability [15]: 11% | clearance [16]: 17 mL/min/kg | half-life [17]: 0.9 h | Vd [18]: 1.6 L/kg | IC50 [19]: 100 nM

SMILES: N#CCc1ccccc1NC(=O)c1c[nH]c2ccccc2c1=O
EC50 [1]: 8500 nM

SMILES: O=C(Nc1ccc2nc[nH]c2c1)c1c[nH]c2ccccc2c1=O
Activity [6]: 12%

SMILES: O=C(Nc1ccc2cc[nH]c2n1)c1c[nH]c2ccccc2c1=O
Activity [6]: 13%

SMILES: O=C(c1cnc2ccccn2c1=O)N(Cc1ccccc1)Cc1ccccc1
Activity [6]: 10%

SMILES: O=C(Nc1ccccc1)c1c[nH]c2ccccc2c1=O
EC50 [1]: 1300 nM

SMILES: O=c1c(CNc2ccc3cc[nH]c3c2)c[nH]c2ccccc12
Activity [6]: 1%

Next, values leading:

EC50 [1]: 6000 nM
SMILES: Cc1ccc(NC(=O)c2c[nH]c3ccccc3c2=O)cc1N

EC50 [1]: 100 nM
SMILES: CC(C)(C)c1ccc(NC(=O)c2c[nH]c3ccccc3c2=O)cc1CO

EC50 [1]: 100 nM
SMILES: CCc1c[nH]c2cc(NC(=O)c3c[nH]c4ccccc4c3=O)ccc12

EC50 [1]: 1700 nM
SMILES: CCc1ccc(NC(=O)c2c[nH]c3ccccc3c2=O)cc1N

EC50 [1]: 800 nM
SMILES: CCc1ccc(NC(=O)c2c[nH]c3ccccc3c2=O)cc1

EC50 [1]: 400 nM
SMILES: CCCc1ccc(NC(=O)c2c[nH]c3ccccc3c2=O)cc1N

EC50 [1]: 100 nM
SMILES: CC(C)(C)c1ccc(NC(=O)c2c[nH]c3ccccc3c2=O)cc1N

— ChEMBL document CHEMBL3352164, “Discovery of N-(2,4-di-tert-butyl-5-hydroxyphenyl)-4-oxo-1,4-dihydroquinoline-3-carboxamide (VX-770, ivacaftor), a potent and orally bioavailable CFTR potentiator” (J Med Chem, 2014)
